# ChEMBL document CHEMBL3046055, “Synthesis and herbicidal activity of novel N-(2,2,2)-trifluoroethylpyrazole derivatives” (J Agric Food Chem, 2010)
# Experiments:
# [1] = tested on: Portulaca oleracea; assay: Herbicidal activity against Portulaca oleracea assessed as inhibition of shoot growth at […] measured 7 days post treatment; type: functional; settings: 168 h, read-out: GI
# Outline: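 Petri-dish agar assay. A 10 g/L stock of compound in acetone was mixed into molten agar; the untreated control was agar without compound. Seeds were placed on the agar surface and the cups were covered with glass lids. Incubation was 25 ± 1 °C, 50-55% RH, 12 h light/12 h dark, for 7 days. Root and shoot lengths were measured and growth inhibition calculated against the control, in three replicates.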
# [2] = tested on: Echinochloa crus-galli; assay: Herbicidal activity against Echinochloa crus-galli (barnyard grass) assessed as inhibition of root growth at […] measured 7 days post treatment; type: functional; set-up: dose or concentration left out as unconfirmed; settings: 168 h, read-out: GI
# [3] = tested on: Digitaria sanguinalis; assay: Herbicidal activity against Digitaria sanguinalis (hairy crabgrass) assessed as inhibition of fresh weed plant weights at 600 g ai/ha using pre-emergence treatment protocol under greenhouse conditions relative to untreated control; type: functional
# Outline: (§1)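 Pre-emergence test in plastic pots kept in a greenhouse at 22-25 °C. Fresh weight of aerial plant parts was measured 20 days later, and percent inhibition calculated relative to water-sprayed controls. Metolachlor served as the positive control. Three replicates were run per concentration.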
# [4] = tested on: Echinochloa crus-galli; assay: Herbicidal activity against Echinochloa crus-galli (barnyard grass) assessed as inhibition of fresh weed plant weights at 600 g ai/ha using pre-emergence treatment protocol under greenhouse conditions relative to untreated control; type: functional; outline: as §1
# [5] = tested on: Portulaca oleracea; assay: Herbicidal activity against Portulaca oleracea assessed as inhibition of root growth at […] measured 7 days post treatment; type: functional; set-up: dose or concentration left out as unconfirmed; settings: 168 h, read-out: GI
# [6] = tested on: Echinochloa crus-galli; assay: Herbicidal activity against Echinochloa crus-galli (barnyard grass) assessed as inhibition of shoot growth at […] measured 7 days post treatment; type: functional; set-up: dose or concentration left out as unconfirmed; settings: 168 h, read-out: GI
# [7] = tested on: Portulaca oleracea; assay: Herbicidal activity against Portulaca oleracea assessed as inhibition of fresh weed plant weights at 600 g ai/ha using pre-emergence treatment protocol under greenhouse conditions relative to untreated control; type: functional; outline: as §1
# [8] = tested on: Portulaca oleracea; assay: Herbicidal activity against Portulaca oleracea assessed as inhibition of fresh weed plant weights at 300 g ai/ha using pre-emergence treatment protocol under greenhouse conditions relative to untreated control; type: functional; outline: as §1
# [9] = tested on: Digitaria sanguinalis; assay: Herbicidal activity against Digitaria sanguinalis (hairy crabgrass) assessed as inhibition of fresh weed plant weights at 300 g ai/ha using pre-emergence treatment protocol under greenhouse conditions relative to untreated control; type: functional; outline: as §1
# [10] = tested on: Portulaca oleracea; assay: Herbicidal activity against Portulaca oleracea assessed as inhibition of fresh weed plant weights at 150 g ai/ha using pre-emergence treatment protocol under greenhouse conditions relative to untreated control; type: functional; outline: as §1
# [11] = tested on: Convolvulus arvensis; assay: Herbicidal activity against Convolvulus arvensis assessed as inhibition of fresh weed plant weights at 1404 g ai/ha using pre-emergence treatment protocol under field trials conditions measured 30 days post soil treatment relative to untreated control; type: functional; settings: 720 h
# [12] = tested on: Zea mays; assay: Toxicity against Zea mays var. SHEN DAN 17 (maize) assessed induction of crop injury at 1404 g ai/ha using pre-emergence treatment protocol under field trials conditions measured 30 days post soil treatment; type: organism-based; settings: in vivo, other, 720 h
# [13] = tested on: Portulaca oleracea; assay: Herbicidal activity against Portulaca oleracea assessed as inhibition of fresh weed plant weights at 1404 g ai/ha using pre-emergence treatment protocol under field trials conditions measured 30 days post soil treatment relative to untreated control; type: functional; settings: 720 h
# [14] = tested on: Brassica rapa subsp. oleifera; assay: Toxicity against Brassica rapa subsp. oleifera var. JING GUAN 1 assessed as inhibition of fresh weed plant weights at 300 g ai/ha using pre-emergence treatment protocol under greenhouse conditions relative to untreated control; type: organism-based; settings: in vivo, other; outline: as §1
# [15] = tested on: Eleusine indica; assay: Herbicidal activity against Eleusine indica assessed as inhibition of fresh weed plant weights at 150 g ai/ha using pre-emergence treatment protocol under greenhouse conditions relative to untreated control; type: functional; outline: as §1
# [16] = tested on: Eleusine indica; assay: Herbicidal activity against Eleusine indica assessed as inhibition of fresh weed plant weights at 300 g ai/ha using pre-emergence treatment protocol under greenhouse conditions relative to untreated control; type: functional; outline: as §1
# [17] = tested on: Brassica rapa subsp. oleifera; assay: Toxicity against Brassica rapa subsp. oleifera var. JING GUAN 1 assessed as inhibition of fresh weed plant weights at 150 g ai/ha using pre-emergence treatment protocol under greenhouse conditions relative to untreated control; type: organism-based; settings: in vivo, other; outline: as §1
# [18] = tested on: Eleusine indica; assay: Herbicidal activity against Eleusine indica assessed as inhibition of fresh weed plant weights at 1404 g ai/ha using pre-emergence treatment protocol under field trials conditions measured 30 days post soil treatment relative to untreated control; type: functional; settings: 720 h
# [19] = tested on: Echinochloa crus-galli; assay: Herbicidal activity against Echinochloa crus-galli (barnyard grass) assessed as inhibition of fresh weed plant weights at 150 g ai/ha using pre-emergence treatment protocol under greenhouse conditions relative to untreated control; type: functional; outline: as §1
# [20] = tested on: Echinochloa crus-galli; assay: Herbicidal activity against Echinochloa crus-galli (barnyard grass) assessed as inhibition of fresh weed plant weights at 1404 g ai/ha using pre-emergence treatment protocol under field trials conditions measured 30 days post soil treatment relative to untreated control; type: functional; settings: 720 h
# [21] = tested on: Digitaria sanguinalis; assay: Herbicidal activity against Digitaria sanguinalis (hairy crabgrass) assessed as inhibition of fresh weed plant weights at 150 g ai/ha using pre-emergence treatment protocol under greenhouse conditions relative to untreated control; type: functional; outline: as §1
# [22] = tested on: Eleusine indica; assay: Herbicidal activity against Eleusine indica assessed as inhibition of fresh weed plant weights at 600 g ai/ha using pre-emergence treatment protocol under greenhouse conditions relative to untreated control; type: functional; outline: as §1
# [23] = tested on: Digitaria sanguinalis; assay: Herbicidal activity against Digitaria sanguinalis (hairy crabgrass) assessed as inhibition of fresh weed plant weights at 1404 g ai/ha using pre-emergence treatment protocol under field trials conditions measured 30 days post soil treatment relative to untreated control; type: functional; settings: 720 h
# [24] = tested on: Brassica rapa subsp. oleifera; assay: Toxicity against Brassica rapa subsp. oleifera var. JING GUAN 1 assessed as inhibition of fresh weed plant weights at 600 g ai/ha using pre-emergence treatment protocol under greenhouse conditions relative to untreated control; type: organism-based; settings: in vivo, other; outline: as §1
# [25] = tested on: Zea mays; assay: Toxicity against Zea mays var. SHEN DAN 17 (maize) assessed as inhibition of fresh weed plant weights at 300 g ai/ha using pre-emergence treatment protocol under greenhouse conditions relative to untreated control; type: organism-based; settings: in vivo, other; outline: as §1
# [26] = tested on: Echinochloa crus-galli; assay: Herbicidal activity against Echinochloa crus-galli (barnyard grass) assessed as inhibition of fresh weed plant weights at 300 g ai/ha using pre-emergence treatment protocol under greenhouse conditions relative to untreated control; type: functional; outline: as §1
# [27] = tested on: Zea mays; assay: Toxicity against Zea mays var. SHEN DAN 17 (maize) assessed as inhibition of fresh weed plant weights at 600 g ai/ha using pre-emergence treatment protocol under greenhouse conditions relative to untreated control; type: organism-based; settings: in vivo, other; outline: as §1
smiles,measurement,setting,value
Cc1nn(CC(F)(F)F)c(CS(=O)(=O)C2=NOC(C)(C)C2)c1I,inhibition of growth at 100000 µg/mL,[1],62%
same,inhibition of growth,[2],63%
same,inhibition at 600 g/ha,[3],90%
same,inhibition at 600 g/ha,[4],100%
same,inhibition of growth,[5],75%
same,inhibition of growth,[6],84%
CCc1cccc(C)c1N(C(=O)CCl)C(C)COC (configuration not stated) [METOLACHOR],inhibition at 600 g/ha,[7],60%
same,inhibition at 300 g/ha,[8],57%
same,inhibition at 300 g/ha,[9],76%
same,inhibition at 150 g/ha,[10],36%
same,inhibition at 1404 g/ha,[11],47%
same,Activity,[12],0%
same,inhibition at 1404 g/ha,[13],100%
same,inhibition of growth at 100000 µg/mL,[1],62%
same,inhibition (INH),[14],9%
same,inhibition at 150 g/ha,[15],84%
same,inhibition of growth,[2],80%
same,inhibition at 300 g/ha,[16],98%
same,inhibition (INH),[17],0%
same,inhibition at 1404 g/ha,[18],99%
same,inhibition at 600 g/ha,[3],90%
same,inhibition at 150 g/ha,[19],25%
same,inhibition at 1404 g/ha,[20],100%
same,inhibition at 150 g/ha,[21],43%
same,inhibition at 600 g/ha,[22],97%
same,inhibition at 600 g/ha,[4],50%
same,inhibition at 1404 g/ha,[23],95%
same,inhibition (INH),[24],11%
same,inhibition (INH),[25],2%
same,inhibition at 300 g/ha,[26],39%
same,inhibition of growth,[5],74%
same,inhibition (INH),[27],2%
same,inhibition of growth,[6],88%
Cc1nn(CC(F)(F)F)c(CS(=O)(=O)C2=NOC(C)(C)C2)c1Br,inhibition of growth at 100000 µg/mL,[1],62%
same,inhibition of growth,[2],74%
same,inhibition at 600 g/ha,[3],79%
same,inhibition at 600 g/ha,[4],100%
same,inhibition of growth,[5],80%
same,inhibition of growth,[6],81%
Cc1nn(CC(F)(F)F)c(CSC2=NOC(C)(C)C2)c1I,inhibition of growth at 100000 µg/mL,[1],62%
same,inhibition of growth,[2],86%
same,inhibition at 600 g/ha,[3],54%
same,inhibition at 600 g/ha,[4],100%
same,inhibition of growth,[5],81%
same,inhibition of growth,[6],89%
Cc1nn(CC(F)(F)F)c(CSC2=NOC(C)(C)C2)c1Br,inhibition of growth at 100000 µg/mL,[1],54%
same,inhibition of growth,[2],86%
same,inhibition at 600 g/ha,[3],74%
same,inhibition at 600 g/ha,[4],82%
same,inhibition of growth,[5],80%
same,inhibition of growth,[6],88%
Cc1nn(CC(F)(F)F)c(CSC2=NOC(C)(C)C2)c1Cl,inhibition of growth at 100000 µg/mL,[1],54%
same,inhibition of growth,[2],89%
same,inhibition at 600 g/ha,[3],54%
same,inhibition at 600 g/ha,[4],81%
same,inhibition of growth,[5],75%
same,inhibition of growth,[6],88%
